ChEMBL document CHEMBL1155640, “Guaiane dimers and germacranolide from Artemisia caruifolia” (J Nat Prod, 2000)
Active and inactive are the calls of the source. The rule behind the calls is not given here.

Tests used:
Protease = Protease (Human immunodeficiency virus 1, UniProt Q9YQ12); assay: Inhibition of HIV1 protease
Method in brief: (§1)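 Commercial HIV protease assay kit, with inhibition calculated by a previously reported method. Compounds were screened at 100 µg/mL. IC50 was taken from concentration-dependent inhibition. Acetyl pepstatin served as positive control.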

[1] = system: Human immunodeficiency virus 1; assay: Antiviral activity against HIV1 in human MT4 cells assessed as inhibition of viral-induced cytopathic effect at 500 ug/mL; type: functional, organism-based
[2] = biological target: Protease (Human immunodeficiency virus 1) (UniProt Q9YQ12); assay: Inhibition of HIV1 protease at 100 ug/mL; method in brief: as §1
[3] = system: Human immunodeficiency virus 1; assay: Antiviral activity against HIV1 in human MT4 cells assessed as inhibition of viral-induced cytopathic effect at 250 ug/mL; type: functional, organism-based

Protease (Human immunodeficiency virus 1), sequence (Q9YQ12 as listed by the source): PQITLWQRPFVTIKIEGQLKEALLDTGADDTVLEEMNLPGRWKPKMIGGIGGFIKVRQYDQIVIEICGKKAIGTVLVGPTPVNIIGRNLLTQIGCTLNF
Protease, sequence (Q9YQ12 whole entry): as the sequence (Q9YQ12 as listed by the source) above

| Compound | inhibition [2] [%] | further results |
| --- | --- | --- |
| CC1=C2[C@H]3OC(=O)[C@@H](C)[C@@H]3CC[C@](C)(O)[C@@H]2[C@H]2[C@H]3C(=O)[C@H](C)[C@]4([C@@H]3[C@@](C)(O)CC[C@H]3[C@H](C)C(=O)O[C@@H]34)[C@@H]12 [CARUIFOLIN B] | 22 | IC50 (Protease): 293 µM; Activity [1]: Active |
| C/C1=C/[C@H]2OC(=O)[C@H](C)[C@H]2CC[C@]2(C)O[C@H]1C[C@H]2O | 22 |  |
| C=C1[C@@H](O)[C@@H]2[C@H]3[C@H](C(C)=C4[C@H]5OC(=O)[C@@H](C)[C@@H]5CC[C@](C)(O)[C@@H]43)[C@@]13[C@@H]2[C@@](C)(O)CC[C@H]1[C@H](C)C(=O)O[C@@H]13 | 22 |  |
| CC1=C2[C@H]3OC(=O)[C@@H](C)[C@@H]3CC[C@](C)(O)[C@@H]2[C@H]2[C@H]3C[C@]4(C)O[C@@]5(C)CC[C@H]6[C@H](C)C(=O)O[C@@H]6[C@@]4([C@@H]35)[C@@H]12 | 22 |  |
| CC1=C2[C@H]3OC(=O)[C@@H](C)[C@@H]3CC[C@](C)(O)[C@@H]2[C@H]2[C@@H]3[C@@H]4[C@]5([C@H]6OC(=O)[C@@H](C)[C@@H]6CC[C@]4(C)O[C@@]5(C)[C@H]3O)[C@@H]12 | 22 |  |
| CC1=C[C@H]2[C@H]3[C@H](C(C)=C4[C@H]5OC(=O)[C@@H](C)[C@@H]5CC[C@](C)(O)[C@@H]43)[C@@]13[C@@H]2[C@@](C)(O)CC[C@H]1[C@H](C)C(=O)O[C@@H]13 | 22 | Activity [3]: Active |
| CC1=C2[C@H]3OC(=O)[C@H](C)[C@@H]3CC[C@@](C)(O)[C@@H]2[C@H]2[C@H]3C[C@]4(C)O[C@@]5(C)CC[C@H]6[C@H](C)C(=O)O[C@@H]6[C@@]4([C@@H]35)[C@@H]12 | 22 |  |
| C[C@@H]1C(=O)O[C@@H]2C3=C([C@H]4C(=O)[C@]3(C)[C@@H]3[C@H](O)C5=C([C@H]6OC(=O)[C@@H](C)[C@@H]6CC[C@]5(C)O)[C@@]43C)[C@@](C)(O)CC[C@@H]12 | 22 |  |
